Assay results reported in ChEMBL document CHEMBL4715720, “Synthetic strategy and antiviral evaluation of diamide containing heterocycles targeting dengue and yellow fever virus” (Eur J Med Chem, 2016).

Assays:
[1] = (§1) Selectivity index, ratio of CC50 for African green monkey Vero-B cells infected with Dengue virus serotype 2 assessed as inhibition of cell growth to EC50 for Dengue Virus serotype 2 infected in Vero-B cells assessed as inhibition of virus-induced cytopathogenic effect incubated for 7 days by methylene blue staining based visual analysis; format: toxicity; details: read-out: Ratio CC50/EC50
dengue virus type 2 = assay: Antiviral activity against Dengue virus serotype 2 infected in Vero-B cells assessed as inhibition of virus-induced cytopathogenic effect after 7 days by methylene blue staining based visual analysis; format: functional, organism-based; details: 168 h
Summary of the method: (§2)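 Dengue virus serotype 2 was tested in green monkey kidney Vero-B cells from the ECACC line. EC50 is the concentration that inhibits virus-induced CPE by 50%. CC50 is the concentration that inhibits cell growth by 50%. Values were first obtained in μg/mL and then recalculated to μM.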

[2] = Cytotoxicity against African green monkey Vero-B cells infected with Dengue virus serotype 2 assessed as inhibition of cell growth after 7 days by methylene blue staining based visual analysis; details: chlorocebus aethiops, time 7 day; summary of the method: as §2
Yellow fever virus = assay: Antiviral activity against Yellow fever virus infected in Vero-B cells assessed as inhibition of virus-induced cytopathogenic effect after 7 days by methylene blue staining based visual analysis; format: functional, organism-based; details: 168 h
Summary of the method: (§3)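 Yellow fever virus was tested in Vero-B cells of the ATCC CCL-81 line. EC50 is the concentration giving 50% inhibition of virus-induced CPE. CC50 is the concentration giving 50% inhibition of cell growth. The original μg/mL data were converted to μM.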

[3] = Cytotoxicity against African green monkey Vero-B cells infected with Yellow fever virus assessed as inhibition of cell growth after 7 days by methylene blue staining based visual analysis; details: chlorocebus aethiops, time 7 day; summary of the method: as §3
[4] = as §1, with “Yellow fever” for “Dengue”, “virus” for “virus serotype 2”, “Yellow fever virus” for “Dengue Virus serotype 2”; format: toxicity; details: read-out: Ratio CC50/EC50

In the case of Cc1ccc(NC(=O)c2nccnc2C(=O)Nc2ccc(C)cc2-c2ccsc2)cc1, the selectivity ratio at 168 h [1] is reported as over 29.

Cc1ccc(NC(=O)c2ccccc2C(=O)Nc2ccc(C)cc2-c2ccsc2)cc1 gave a selectivity ratio at 168 h [1] of 41.

With Cc1ccc(NC(=O)c2nccnc2C(=O)Nc2ccc(C)cc2-c2cccs2)cc1 the selectivity ratio at 168 h [1] was over 235.

Work on O=C(NCc1ccccc1-c1ccsc1)c1ccccc1C(=O)Nc1ccc(F)cc1 yielded an EC50 (dengue virus type 2) of 3 µM, a CC50 at 168 h [2] of 50 µM and a selectivity ratio at 168 h [1] of 17. It also gave an EC50 (Yellow fever virus) of 1.4 µM, a CC50 at 168 h [3] of 75 µM and a selectivity ratio at 168 h [4] of 53.

Cc1ccc(NC(=O)c2nccnc2C(=O)Nc2ccc(F)cc2)c(-c2cccs2)c1 showed a selectivity ratio at 168 h [4] of 5.

Cc1ccc(NC(=O)c2ccccc2C(=O)Nc2ccc(F)cc2)c(-c2cc(C)n[nH]2)c1 showed a selectivity ratio at 168 h [1] of over 235.

In the case of Cc1ccc(NC(=O)c2nccnc2C(=O)Nc2ccccc2-c2cc(C)n[nH]2)cc1, the selectivity ratio at 168 h [4] is reported as over 34.

For Cc1ccc(NC(=O)c2nccnc2C(=O)Nc2ccc(C)cc2-c2cc(C)n[nH]2)cc1, the selectivity ratio at 168 h [1] was over 235.
